Reference: ChEMBL document CHEMBL2407036, “Flow Synthesis and Biological Studies of an Analgesic Adamantane Derivative That Inhibits P2X7-Evoked Glutamate Release” (ACS Med Chem Lett, 2013)
Calls of active or inactive are those of the source.

Legend:
[1] = system: Rattus norvegicus; assay: Antinociceptive activity against carrageenan-induced hyperalgesia in rat assessed as paw pressure at 10 mg/kg, po measured after 60 mins (reference value: 31.8 +/- 2.2 g); type: functional
How it was run: (§1)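 Rats received intraplantar carrageenan before oral dosing. Paw-pressure withdrawal threshold (g) was measured before treatment and at 15, 30, 60 and 90 min after it. Carrageenan-injected rats given vehicle served as reference, with saline-injected rats as a further control.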

[2] = system: Rattus norvegicus; assay: Antinociceptive activity against carrageenan-induced paw edema in rat assessed as paw edema volume at 10 mg/kg, po measured after 30 mins (reference value: 2.71+/- 0.08 ml); type: functional
[3] = biological target: T1, P2X purinoceptor 7 (Rattus norvegicus) (UniProt Q64663); settings: Brain, 50 uM
T1 sequence (whole entry): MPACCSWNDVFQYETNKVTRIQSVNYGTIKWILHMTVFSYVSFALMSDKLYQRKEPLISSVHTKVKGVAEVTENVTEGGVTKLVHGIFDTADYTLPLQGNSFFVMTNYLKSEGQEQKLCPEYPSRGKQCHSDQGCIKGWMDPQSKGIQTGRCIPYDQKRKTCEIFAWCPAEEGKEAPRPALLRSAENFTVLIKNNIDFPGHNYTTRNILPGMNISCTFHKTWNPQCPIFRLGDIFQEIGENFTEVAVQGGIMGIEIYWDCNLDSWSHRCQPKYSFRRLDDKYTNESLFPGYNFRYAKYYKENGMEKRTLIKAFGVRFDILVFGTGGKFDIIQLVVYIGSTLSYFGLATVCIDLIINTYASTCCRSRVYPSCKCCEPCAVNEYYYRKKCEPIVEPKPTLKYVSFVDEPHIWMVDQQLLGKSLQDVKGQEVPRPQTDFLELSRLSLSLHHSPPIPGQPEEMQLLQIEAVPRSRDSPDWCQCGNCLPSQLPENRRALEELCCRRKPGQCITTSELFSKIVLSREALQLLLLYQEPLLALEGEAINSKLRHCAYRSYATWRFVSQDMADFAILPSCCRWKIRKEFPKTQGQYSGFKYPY

[4] = system: Mus musculus; assay: Analgesic activity in Swiss albino mouse assessed as inhibition of acetic acid-induced abdominal contraction at 10 mg/kg, po measured after 30 mins in presence of naxolone; type: functional, organism-based; parameters: dose 10 mg/kg; settings: Abdominal cavity
[5] = system: Rattus norvegicus; assay: Antinociceptive activity against carrageenan-induced hyperalgesia in rat assessed as paw pressure at 3 mg/kg, po measured after 60 mins (reference value: 31.8 +/- 2.2 g); type: functional; how it was run: as §1
[6] = biological target: T1, P2X purinoceptor 7 (Rattus norvegicus); settings: Brain, 50 uM; remark: listed apart in the source
[7] = system: Mus musculus; assay: Analgesic activity in Swiss albino mouse assessed as inhibition of acetic acid-induced abdominal contraction at 3 mg/kg, po measured after 30 mins; type: functional, organism-based; parameters: dose 3 mg/kg; settings: Abdominal cavity
How it was run: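 Writhing was induced in Swiss albino mice with 0.6% acetic acid. Drugs were given p.o. 30 min before the test. Writhes were counted at 30 and 60 min and compared with vehicle-treated controls.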

[8] = system: Rattus norvegicus; assay: Antinociceptive activity against carrageenan-induced hyperalgesia in rat assessed as paw pressure at 3 mg/kg, po measured after 90 mins (reference value: 34.8 +/- 3.1 g); type: functional; how it was run: as §1
[9] = biological target: T1, P2X purinoceptor 7 (Rattus norvegicus); settings: Brain, 50 uM; remark: listed apart in the source
[10] = system: Rattus norvegicus; assay: Antinociceptive activity against carrageenan-induced hyperalgesia in rat assessed as paw pressure at 10 mg/kg, po measured after 15 mins (reference value: 32.8 +/- 2.9 g); type: functional; how it was run: as §1
[11] = biological target: Prostaglandin G/H synthase 1 (Homo sapiens) (UniProt P23219); assay: Inhibition of COX-1 (unknown origin)
Prostaglandin G/H synthase 1 (Homo sapiens), sequence (P23219 whole entry): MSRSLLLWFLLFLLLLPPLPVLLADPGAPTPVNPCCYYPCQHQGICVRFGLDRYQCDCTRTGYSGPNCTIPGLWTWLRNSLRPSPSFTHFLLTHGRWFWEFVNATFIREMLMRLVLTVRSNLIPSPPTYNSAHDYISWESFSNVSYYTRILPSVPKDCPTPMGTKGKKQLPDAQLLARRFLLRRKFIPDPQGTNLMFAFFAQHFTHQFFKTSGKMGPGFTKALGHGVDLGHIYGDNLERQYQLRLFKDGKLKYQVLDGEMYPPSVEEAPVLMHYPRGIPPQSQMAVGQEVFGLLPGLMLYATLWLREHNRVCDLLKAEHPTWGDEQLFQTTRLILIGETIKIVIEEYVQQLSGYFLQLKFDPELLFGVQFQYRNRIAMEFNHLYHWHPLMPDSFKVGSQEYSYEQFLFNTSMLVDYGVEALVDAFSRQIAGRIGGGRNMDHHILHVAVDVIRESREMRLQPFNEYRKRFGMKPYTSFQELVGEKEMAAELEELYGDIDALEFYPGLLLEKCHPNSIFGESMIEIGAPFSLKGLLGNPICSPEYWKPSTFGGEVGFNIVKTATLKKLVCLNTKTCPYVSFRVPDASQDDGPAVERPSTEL

[12] = system: Rattus norvegicus; assay: Antinociceptive activity against carrageenan-induced hyperalgesia in rat assessed as paw pressure at 20 mg/kg, po measured after 60 mins (reference value: 31.8 +/- 2.2 g); type: functional; how it was run: as §1
[13] = system: Rattus norvegicus; assay: Antinociceptive activity against carrageenan-induced hyperalgesia in rat assessed as paw pressure at 3 mg/kg, po measured after 30 mins (reference value: 30.6 +/- 3.2 g); type: functional; how it was run: as §1
[14] = system: Rattus norvegicus; assay: Antinociceptive activity against carrageenan-induced hyperalgesia in rat assessed as paw pressure at 20 mg/kg, po measured after 90 mins (reference value: 34.8 +/- 3.1 g); type: functional; how it was run: as §1
[15] = system: Rattus norvegicus; assay: Antinociceptive activity against carrageenan-induced paw edema in rat assessed as paw edema volume at 3 mg/kg, po measured after 30 mins (reference value: 2.71+/- 0.08 ml); type: functional
[16] = system: Rattus norvegicus; assay: Antinociceptive activity against carrageenan-induced hyperalgesia in rat assessed as paw pressure at 20 mg/kg, po measured after 15 mins (reference value: 32.8 +/- 2.9 g); type: functional; how it was run: as §1
[17] = biological target: T2, P2X purinoceptor 7 (Rattus norvegicus, UniProt Q64663); assay: Antagonist activity at P2X7 in Sprague-Dawley rat synaptosome assessed as inhibition of BzATP-induced [3H]D-aspartate efflux compound preincubated for 8 mins by liquid scintillation counting; parameters: species or system Brain
T2 sequence (Q64663 whole entry): T1 sequence (whole entry)
How it was run: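 Purified rat cerebrocortical synaptosomes loaded with [3H]D-aspartate and superfused. 100 μM BzATP added for 120 s. Compound added 8 min before BzATP. Ca2+-free conditions used medium with 0.5 mM EGTA, added 18 min before BzATP. Log concentration–response for inhibition of evoked efflux. Mean ± SEM of 3−12 independent experiments in triplicate.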

[18] = system: Rattus norvegicus; assay: Antinociceptive activity against carrageenan-induced hyperalgesia in rat assessed as paw pressure at 10 mg/kg, po measured after 30 mins (reference value: 30.6 +/- 3.2 g); type: functional; how it was run: as §1
[19] = system: Rattus norvegicus; assay: Antinociceptive activity against carrageenan-induced hyperalgesia in rat assessed as paw pressure at 10 mg/kg, po measured after 90 mins (reference value: 34.8 +/- 3.1 g); type: functional; how it was run: as §1
[20] = biological target: T3, Prostaglandin G/H synthase 2 (Homo sapiens) (UniProt P35354); assay: Inhibition of COX-2 (unknown origin)
T3 sequence (whole entry): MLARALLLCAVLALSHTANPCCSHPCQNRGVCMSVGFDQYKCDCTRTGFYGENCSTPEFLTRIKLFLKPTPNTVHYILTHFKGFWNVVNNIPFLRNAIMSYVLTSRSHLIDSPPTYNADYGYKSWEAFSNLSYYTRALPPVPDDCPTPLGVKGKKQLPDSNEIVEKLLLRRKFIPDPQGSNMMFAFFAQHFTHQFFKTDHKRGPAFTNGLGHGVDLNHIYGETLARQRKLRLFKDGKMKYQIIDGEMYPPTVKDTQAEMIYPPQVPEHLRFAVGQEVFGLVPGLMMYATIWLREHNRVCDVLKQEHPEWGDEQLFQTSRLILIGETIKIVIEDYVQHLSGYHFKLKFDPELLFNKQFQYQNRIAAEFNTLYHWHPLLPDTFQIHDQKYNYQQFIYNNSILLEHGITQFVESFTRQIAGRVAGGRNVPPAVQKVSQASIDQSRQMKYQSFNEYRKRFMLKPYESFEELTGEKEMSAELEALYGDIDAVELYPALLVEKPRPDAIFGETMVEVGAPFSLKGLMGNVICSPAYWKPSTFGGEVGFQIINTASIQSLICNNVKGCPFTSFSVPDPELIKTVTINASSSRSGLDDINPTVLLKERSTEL

[21] = system: Mus musculus; assay: Analgesic activity in Swiss albino mouse assessed as inhibition of acetic acid-induced abdominal contraction at 10 mg/kg, po measured after 30 mins in presence of SR-141716A; type: functional, organism-based; parameters: dose 10 mg/kg; settings: Abdominal cavity
[22] = system: Rattus norvegicus; assay: Antinociceptive activity against carrageenan-induced paw edema in rat assessed as paw edema volume at 20 mg/kg, po measured after 30 mins (reference value: 2.71+/- 0.08 ml); type: functional
[23] = system: Rattus norvegicus; assay: Antinociceptive activity against carrageenan-induced hyperalgesia in rat assessed as paw pressure at 3 mg/kg, po measured after 15 mins (reference value: 32.8 +/- 2.9 g); type: functional; how it was run: as §1
[24] = species on record: Rattus norvegicus; assay: Inhibition of K+ depolarization-induced [3H]D-aspartate efflux in Sprague-Dawley rat synaptosome preincubated at 50 uM for 8 mins by liquid scintillation counting; type: functional, tissue-based; settings: Brain
How it was run: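 Purified rat cerebrocortical synaptosomes were loaded with [3H]D-aspartate and superfused. Compound was added 8 min before K+ depolarization, which was applied as KCl for 120 s during superfusion. Evoked tritium efflux was measured. Data are mean ± SEM of 3–12 independent experiments in triplicate.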

[25] = system: Rattus norvegicus; assay: Antinociceptive activity against carrageenan-induced hyperalgesia in rat assessed as paw pressure at 20 mg/kg, po measured after 30 mins (reference value: 30.6 +/- 3.2 g); type: functional; how it was run: as §1

For `O=C(NC1(C(=O)NC2CC2)C2CC3CC(C2)CC1C3)c1ccccc1` (stereo not given), the Activity [1] was 43.4 g, the Activity [2] was 2.06 mL and the inhibition [3] was “Active”. The inhibition [4] was “Active”, the Activity [5] was 35.6 g and the inhibition [6] was “inactive”. The inhibition [7] was “Active”, the Activity [8] was 36.9 g and the inhibition [9] was “inactive”. The Activity [10] was 44.2 g, the inhibition [11] was “inactive” and the Activity [12] was 48.3 g. It also gave an Activity [13] of 40.8 g, an Activity [14] of 33.6 g and an Activity [15] of 2.53 mL. It also gave an Activity [16] of 48.4 g, an IC50 [17] of 7.7 µM and an Activity [18] of 52.7 g. The Activity [19] was 38.2 g, the inhibition [20] was “inactive” and the inhibition [21] was “Active”. The Activity [22] was 2.1 mL, the Activity [23] was 39.1 g and the inhibition [24] was “inactive”. For the same compound, the Activity [25] was 53.9 g.
